Activity calls are given as the source filed them.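 Rule for the calls, unless noted: active = potentiation averaged over duplicate wells exceeding buffer-only control mean by more than 3 SD; inactive = the rest.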

Assay [1] in a line: thallium flux activation in parental CHO cells, counter-screen for KCNQ1 potentiator project (AID 493006;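 active = duplicate-averaged activation above buffer control mean plus 5 SD of those controls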;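 for activation: fluorescence ratio of max minus min over baseline after K+ and Tl+ depolarization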). The settings on record: parental CHO-K1 cells, FluxOR thallium flux, at 10 µM; active compounds read high. In outline:
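Material: parental CHO-K1 cells, FluxOR dye-loaded; Also added: Potassium/thallium depolarization pulse; Schedule: overnight 37 °C plating, 90 min dye, 20 min dark compound; Signal: kinetic FluxOR fluorescence, 10 s baseline, 110 s after stimulus.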
(The purpose of a counterscreen is to sort out artefacts and off-target activity.)

Assay [2] has as its target Potassium voltage-gated channel subfamily KQT member 1 (Homo sapiens) (UniProt P51787). The assay is described as follows: KCNQ1 potassium channel potentiators, confirmation, FluxOR thallium flux, CHO cells, duplicates (AID 493007).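 For outcome: cells depolarized by a potassium plus thallium sulfate stimulus after compound.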 The conditions noted are these: KCNQ1 cell line, FluxOR thallium flux fluorescence, at 10 µM; active compounds read high, % of reference activator effect, buffer zero. The method, boiled down: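 System: KCNQ1-expressing CHO cell line; technique: kinetic thallium influx fluorescence with FluxOR dye, 10 s baseline, 110 s post-stimulus; timing: dye 90 min then compound 20 min, both at room temperature; controls: buffer-only wells as 0% and R-L3 activator as 100%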

Assay [3] has as its target Potassium voltage-gated channel subfamily KQT member 2 (Rattus norvegicus) (UniProt O88943). The assay is described as follows: rat KCNQ2 channel potentiation, selectivity assay for KCNQ1 potentiator project, KCNQ2-CHO-K1 cells (AID 493009;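 active = mean duplicate potentiation above the buffer control mean plus 5 SD of buffer wells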;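 note: assay conditions were tuned for KCNQ1 rather than KCNQ2 modulators; signal is max minus min fluorescence divided by baseline after thallium stimulus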). The settings on record: FluxOR thallium flux fluorescence, at 10 µM; active compounds read high, scaled: buffer 0, activator control 100.

Assay [4] deals with Potassium voltage-gated channel subfamily KQT member 1 (Homo sapiens) (UniProt P51787). Briefly: KCNQ1 channel current potentiators, confirmation, orthogonal assay for KCNQ1 potentiator project, IonWorks patch clamp, KCNQ1-CHO cells (AID 493184;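 active = current rise at least 3 SD above the untreated control mean in each of two repeat wells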;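 for current potentiation: percent change of the same well's current before compound addition so 0% = no change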). The conditions noted are these: automated patch clamp current, at 10 µM; active compounds read high. The method, boiled down: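 Test system: KCNQ1-expressing CHO cells. Medium: pH 7.4 external bath. Probe or stimulus: voltage step from -90 mV holding to +40 mV, 2,000 ms. Compound: 10 µM final, single point. Detection: automated perforated-patch electrophysiology. Read-out: percent current increase versus pre-compound level. Repeats: two replicates.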
Background: The patch-clamp technique gives a direct electrical read-out from membranes.

Chain of Potassium voltage-gated channel subfamily KQT member 2 (Rattus norvegicus) (O88943 whole entry, looked up): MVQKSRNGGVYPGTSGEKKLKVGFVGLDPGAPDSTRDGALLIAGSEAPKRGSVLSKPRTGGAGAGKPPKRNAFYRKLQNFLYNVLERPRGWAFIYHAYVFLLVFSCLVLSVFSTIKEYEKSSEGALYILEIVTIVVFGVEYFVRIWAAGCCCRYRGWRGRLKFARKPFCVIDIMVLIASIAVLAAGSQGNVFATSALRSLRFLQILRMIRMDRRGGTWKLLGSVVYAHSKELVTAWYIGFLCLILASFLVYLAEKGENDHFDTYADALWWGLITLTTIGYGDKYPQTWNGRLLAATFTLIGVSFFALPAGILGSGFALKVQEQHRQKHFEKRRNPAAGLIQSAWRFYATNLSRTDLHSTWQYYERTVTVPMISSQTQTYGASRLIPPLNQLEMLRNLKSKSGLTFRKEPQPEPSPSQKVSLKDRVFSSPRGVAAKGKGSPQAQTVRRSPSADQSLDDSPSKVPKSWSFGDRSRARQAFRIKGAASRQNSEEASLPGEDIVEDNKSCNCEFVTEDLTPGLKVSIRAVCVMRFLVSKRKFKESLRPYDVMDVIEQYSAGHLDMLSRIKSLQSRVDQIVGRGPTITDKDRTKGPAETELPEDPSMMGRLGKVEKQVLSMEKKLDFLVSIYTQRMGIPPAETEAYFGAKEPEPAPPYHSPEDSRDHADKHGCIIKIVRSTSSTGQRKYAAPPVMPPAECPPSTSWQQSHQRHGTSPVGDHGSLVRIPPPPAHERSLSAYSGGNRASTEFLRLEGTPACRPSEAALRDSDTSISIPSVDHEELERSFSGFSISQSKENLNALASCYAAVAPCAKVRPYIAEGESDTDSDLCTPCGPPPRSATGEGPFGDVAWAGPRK
Chain of Potassium voltage-gated channel subfamily KQT member 1 (Homo sapiens) (P51787 whole entry, looked up): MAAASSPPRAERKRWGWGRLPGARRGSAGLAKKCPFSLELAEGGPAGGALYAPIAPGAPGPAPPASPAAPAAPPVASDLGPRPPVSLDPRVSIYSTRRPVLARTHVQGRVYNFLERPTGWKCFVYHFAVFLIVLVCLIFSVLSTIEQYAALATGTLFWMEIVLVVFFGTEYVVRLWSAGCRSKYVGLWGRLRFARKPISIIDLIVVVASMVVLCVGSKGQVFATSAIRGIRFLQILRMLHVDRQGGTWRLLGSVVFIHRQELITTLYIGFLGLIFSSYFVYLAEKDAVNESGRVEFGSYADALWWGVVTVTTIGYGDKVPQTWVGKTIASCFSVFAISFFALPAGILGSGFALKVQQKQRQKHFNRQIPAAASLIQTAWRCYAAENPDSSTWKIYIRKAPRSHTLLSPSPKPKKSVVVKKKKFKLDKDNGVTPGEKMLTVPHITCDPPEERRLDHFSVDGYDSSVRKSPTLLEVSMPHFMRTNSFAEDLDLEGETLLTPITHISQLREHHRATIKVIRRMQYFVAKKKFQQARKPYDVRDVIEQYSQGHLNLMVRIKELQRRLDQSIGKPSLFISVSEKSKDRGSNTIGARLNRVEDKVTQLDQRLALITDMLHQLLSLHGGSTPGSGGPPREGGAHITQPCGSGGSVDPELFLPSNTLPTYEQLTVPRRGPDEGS

`CN(C(=S)NC(=O)c1ccccc1)C1CCCCC1`: the activation in assay [1] was 228% (active). For the same molecule, the potentiation is 29% (active) in assay [2] and 186% (active) in assay [3]. The outcome in assay [4] was inactive.

As for `CC(=O)c1cccc(NC(=S)NC(=O)c2ccc(Cl)cc2)c1`, the result in assay [1], in assay [2], in assay [3] and in assay [4] was inactive.

`C=CCN1C(=O)C(CC(=O)NCC)SC1=Nc1ccc(S(N)(=O)=O)cc1` (stereo not given): the outcome in assay [1], in assay [2], in assay [3] and in assay [4] was inactive.

Turning to `O=C(Nc1cc([N+](=O)[O-])ccc1N1CCCC1)c1cccs1`, the outcome in assay [1], in assay [2], in assay [3] and in assay [4] was inactive.

With `CC(=O)c1c(NC(=O)c2ccccc2)[nH]c(-c2ccccc2)nc1=S`, in assay [1], the activation is 230% (active). The potentiation in assay [2] is 67% (active); in assay [3], 236% (active). The result in assay [4] was inactive.

In the case of `C/C(=N/NC(=O)c1ccc(Br)o1)c1ccc(C)o1`, the result in assay [1], in assay [2], in assay [3] and in assay [4] was inactive.

Consider `S=c1[nH]nc(-c2ccco2)n1/N=C/c1ccc(Cl)cc1Cl`, for which the activation in assay [1] is 174% (active). Further, the potentiation in assay [2] was 48% (active); in assay [3], 173% (active). In addition, the result in assay [4] was inactive.

As to `N=c1ncn(Cc2ccccc2)c2nc(SCCOc3ccccc3)[nH]c12`, the outcome in assay [1], in assay [2], in assay [3] and in assay [4] was inactive.

With `COc1ccccc1NS(=O)(=O)c1cc(NC(=O)c2cnccn2)ccc1N1CCOCC1`, the activation in assay [1] is 222% (active). Further, the potentiation in assay [2] was 54% (active); in assay [3], 248% (active). Moreover, the outcome in assay [4] was inactive.

On to `Cc1ccc(Cn2ncc3c(NN)ncnc32)cc1`, for which the outcome in assay [1], in assay [2], in assay [3] and in assay [4] was inactive.

With `C=CCn1c(O)c(N=NC(=S)Nc2ccc(OC)c(Cl)c2)c2ccccc21`, the activation in assay [1] was 191% (active). The potentiation in assay [2] was 57% (active); in assay [3] it was 215% (active). The outcome in assay [4] was inactive.

As to `Oc1ccc(N=Nc2ccc3c(c2)OCCO3)c2ncccc12`, the activation in assay [1] was 310% (active). The figures for the potentiation in assay [2] and in assay [3] were 116% (active) and 352% (active), respectively. In addition, in assay [4], the outcome was inactive.

Take `CCOc1ccccc1C1c2[nH]c3ccccc3c2C[C@H]2C(=O)N(C3CC3)CC(=O)N12` (stereo not given in full): the outcome in assay [1], in assay [2] and in assay [3] was inactive. In assay [4], the current potentiation was 22.3% (active).

`CCCCCCCN1N=C(C)C(C(=O)c2ccccc2)C1=O` (stereo not given): the outcome in assay [1], in assay [2], in assay [3] and in assay [4] was inactive.

As for `CCn1c(SCC(N)=O)nc2sc3c(c2c1=O)CCCC3`, the activation in assay [1] was 153% (active). For the same molecule, the potentiation in assay [2] was 34% (active); in assay [3] it was 147% (active). Besides, the outcome in assay [4] was inactive.

Turning to `C/C(=N\NC(=S)Nc1ccc(C)cc1)c1cc2ccccc2o1`, the outcome in assay [1] and in assay [4] was inactive. In addition, the potentiation was 97% (active) in assay [2] and 169% (active) in assay [3].

For `CC(C)(C)NCC(O)COc1ccccc1C(C)(C)C` (stereo not given), the result in assay [1], in assay [2], in assay [3] and in assay [4] was inactive.

As for `O=C(NC(=S)NC1CCCCC1)c1ccc(Cl)cc1`, the activation in assay [1] was 202% (active). In addition, the potentiation in assay [2] is 262% (active); in assay [3], 390% (active). Besides, in assay [4], the outcome was inactive.

Consider `O=C(Cn1ncc2c(=O)oc3ccccc3c21)N1CCN(C(=O)c2ccco2)CC1`, for which the outcome in assay [1], in assay [2], in assay [3] and in assay [4] was inactive.

As to `CCOC(=O)c1n[nH]n2c1nc(=S)c1ccccc12`, the activation in assay [1] was 260% (active). The values for the potentiation in assay [2] and in assay [3] were 54.5% (active) and 246% (active), respectively. Also, the outcome in assay [4] was inactive.

As for `CC(OC(=O)CCCNC(=O)c1ccc(Cl)cc1)C(=O)N(C)Cc1ccccc1` (stereo not given), the result in assay [1], in assay [2], in assay [3] and in assay [4] was inactive.

As to `COc1ccc(/C=C2/S/C(=N/N=C3\CC4CCC3(C)C4(C)C)NC2=O)cc1` (stereo not given), the outcome in assay [1] and in assay [4] was inactive. Further, the potentiation is 21% (active) in assay [2] and 186% (active) in assay [3].

In the case of `O=C(c1ccccc1)N1CCCC(c2ccc(Cl)cc2)=N1`, the outcome in assay [1], in assay [2], in assay [3] and in assay [4] was inactive.

`O=C(NC(=S)Nc1ccccc1N1CCCC1)c1cccs1`: the activation in assay [1] is 150% (active). Further, the potentiation is 104% (active) in assay [2] and 212% (active) in assay [3]. In addition, the outcome in assay [4] was inactive.

On to `Cc1cccc(/C=N/n2c(COc3ccccc3)n[nH]c2=S)c1`, for which the result in assay [1] and in assay [4] was inactive. The potentiation is 60.5% (active) in assay [2] and 142% (active) in assay [3].

For the molecule `Cc1ccc(Cc2c[nH]c(=S)s2)cc1`, the activation in assay [1] was 348% (active). Further, the values for the potentiation in assay [2] and in assay [3] were 126% (active) and 343% (active), respectively. In assay [4], the outcome was inactive.

Take `CCCc1cc(=O)n2[nH]c(C)c(-c3ccc(Cl)cc3)c2n1`: the activation in assay [1] is 180% (active). The potentiation in assay [2] is 23% (active); in assay [3] it was 172% (active). In addition, the outcome in assay [4] was inactive.

Regarding `Cc1ccc(-n2cccc2/C=C2\C(=N)N3N=C(C(C)C)SC3=NC2=O)cc1`, the result in assay [1] and in assay [3] was inactive. Further, the potentiation in assay [2] is 23.5% (active). The current potentiation in assay [4] was 36% (active).

As to `CN(C(=O)CSc1ncnc2sc(-c3ccccc3)cc12)C1CCS(=O)(=O)C1` (stereo not given), the activation in assay [1] was 529% (active). For the same molecule, the potentiation in assay [2] was 176% (active); in assay [3], 501% (active). Also, the result in assay [4] was inactive.

Consider `O=c1c2ccccc2[nH]c(=S)n1CCC1=CCCCC1`, for which the activation in assay [1] was 212% (active). Further, the potentiation is 46% (active) in assay [2] and 196% (active) in assay [3]. In addition, the result in assay [4] was inactive.

For the origin of these results see PubChem BioAssay.
